# APJ agonist = APJ receptor agonism; P35414; CHO-K1 APJ PathHunter beta-arrestin, luminescence; 0% DMSO wells, 100% apelin; activation, % at 20 µM; 330,000 compounds, 0.11% hits; AID 2520;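 active means activation more than six SD over the plate average, tested at 20 µM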;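 further: 0% = DMSO alone and 100% = apelin-13 at 10 nM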
#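 Material: engineered CHO-K1 APJ arrestin reporter cells; amount: 1000 CHO-K1 reporter cells seeded per well; incubation: compound stimulation 90 min at 25 °C, detection 60 min; signal: luminescent beta-gal fragment complementation, chemiluminescent substrate; read-out basis: APJ agonist activity; controls: DMSO-only wells as negative, 10 nM Apelin-13 as positive control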
# CXCR6 block = inhibitors of human CXCR6 receptor; inhibition, % at 20 µM; AID 602244; 360,000 compounds, 0.36% hits; CHO-K1 PathHunter CXCR6 beta-arrestin, luminescence; in the data active means inhibition above about 34%, passing the limit was not always enough;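 further: antagonist mode with CXCL16 agonist at 10 nM final; 0% = 10 nM CXCL16 with DMSO and 100% = unstimulated wells without agonist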
# CCR6 antag = CCR6 (human) receptor antagonism; CHO-K1 CCR6 PathHunter beta-arrestin, luminescence, CCL20-stimulated; inhibition, % at 20 µM; 340,000 compounds, 0.49% hits;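 active means compounds whose inhibition of the agonist-driven luminescence signal at 20 µM reaches about 50%, limit read from the data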;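 further: cells stimulated with CCL20 at 14 nM final; plate controls were DMSO with CCL20 for no effect and DMSO without agonist for full effect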
# APJ antagonist = APJ receptor antagonism. P35414. CHO-K1 APJ beta-arrestin complementation, luminescence. inhibition, % at 20 µM. 330,000 compounds, 0.32% hits;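 active means inhibition above about 40% at 20 µM, limit read from the data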;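 further: cells challenged with 10 nM apelin-13 agonist together with compound; plate controls were apelin-13 plus DMSO wells for no effect and DMSO wells lacking apelin-13 for full effect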
# EBI2 block = EBI2 (human) antagonism; inhibition, % at 5 µM; 360,000 compounds, 0.81% hits; EBI2 beta-arrestin recruitment, luminescence, 7a,25-OHC stimulated; in the data active means inhibition above about 38%;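 further: enzyme fragment complementation signal reports receptor beta-arrestin coupling in cells; 0% = agonist plus DMSO wells and 100% = wells without agonist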
# Target sequence (P32249 whole entry, looked up, the tested form may be a part): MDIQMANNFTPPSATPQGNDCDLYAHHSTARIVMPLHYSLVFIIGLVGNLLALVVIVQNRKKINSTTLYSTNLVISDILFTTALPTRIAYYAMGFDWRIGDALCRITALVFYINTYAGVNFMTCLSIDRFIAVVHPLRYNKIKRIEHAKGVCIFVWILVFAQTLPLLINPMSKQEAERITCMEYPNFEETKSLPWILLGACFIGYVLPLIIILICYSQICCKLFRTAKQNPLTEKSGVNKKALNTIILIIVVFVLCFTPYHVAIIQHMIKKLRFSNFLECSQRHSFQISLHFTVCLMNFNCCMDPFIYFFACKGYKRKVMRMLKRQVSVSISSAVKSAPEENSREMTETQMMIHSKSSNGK
# EBI2 conf = confirmation of human EBI2 receptor antagonists; shares compounds with EBI2 block; EBI2 beta-arrestin luminescence, 7a,25-OHC antagonism; inhibition, % at 5 µM; 2,400 compounds, 29% hits; AID 651997;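 active means inhibition of at least 50%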
# EBI2 agonist = activates EBI2, counter-screen for EBI2 antagonists. shares compounds with EBI2 block. EBI2-expressing cells, agonist mode, luminescence, 60 min; 0% vehicle, 100% 7α,25-dihydroxycholesterol control. activation, % at 5 µM. 2,400 tested, under 10 active. AID 652000;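 active means activation of at least 50%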
# bGal cs = beta-galactosidase inhibition counter-screen; shares compounds with EBI2 block; purified beta-galactosidase, luminescent Galacton Star, 15 min; inhibition, % at 5 µM; 2,400 compounds, 1% hits;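 active means replicate-average signal at least 3 plate SD below neutral wells, shown as high inhibition, flagging enzyme-inhibiting false positives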;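 further: 0% = DMSO wells with enzyme and 100% = wells lacking enzyme; higher means stronger loss of beta-gal luminescence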
# * = called active by the depositor; · = not tested or not shown. Most compounds without a hit are left out; they make up all but 1.5% or so of the library.
SMILES,APJ agonist,CXCR6 block,CCR6 antag,APJ antagonist,EBI2 block,EBI2 conf,EBI2 agonist,bGal cs
CCOC(=O)C1=CCN(S(=O)(=O)c2ccccc2Cl)C1c1cccc(F)c1 (stereo not given),·,1,·,·,13,·,·,·
COc1ccccc1C(=O)N1CCCN(C(=O)c2ccccc2OC)CC1,1,-1,9,6,-7,·,·,·
Cc1ccc(NC2=CC(=O)CC(c3ccc(Cl)cc3)C2)cc1 (stereo not given),-2,9,1,1,82*,79*,-1,-8
Cc1c(C(=O)Nc2ccccc2)sc2nc(-c3ccccc3)cn12,2,-10,13,-18,44*,31,2,1
O=C(NCc1ccc(Cl)cc1)N1CCN(S(=O)(=O)c2ccccc2)CC1,-1,-5,14,7,45*,25,0,9
CCN(CC)C(=O)C1=C(C)N(Cc2ccc(C(C)(C)C)cc2)C(=O)C(CC(=O)NCc2cccs2)C1 (stereo not given),·,1,·,·,13,·,·,·
CCN(CC)S(=O)(=O)c1ccc(N2CCCC2)c(NC(=O)Cc2ccc(OC)cc2)c1,-2,-2,5,9,0,·,·,·
CCOC(=O)Cn1cc(Cn2c3ccccc3c(=O)n2C(C)C)nn1,·,1,·,·,-6,·,·,·
O=C(COc1ccc(Cl)cc1)N1CCN(C(=O)c2cccc(F)c2)CC1,-1,4,-7,1,86*,68*,0,-11
Clc1ccc(NN(Cc2ccncc2)c2ccc(Cl)cc2)cc1,·,-2,·,·,20,·,·,·
CCOc1ccc(CCN2C(=S)N([C@@H](CC(C)C)CN3CCC[C@@H]3CN3C(=S)NC[C@@H]3CC(C)C)C[C@@H]2Cc2ccc(O)cc2)cc1,·,10,·,·,47*,23,0,4
O=S(=O)(CC(O)COc1ccc(Br)cc1)c1ccccc1 (stereo not given),-4,-4,12,19,45*,18,-2,-6
CC1(c2nnnn2-c2ccc3c(c2)OCCO3)CCC(=O)N1CCc1ccccc1F (stereo not given),·,-9,·,·,2,·,·,·
CCOC(=O)C1(Cc2ccc(Cl)cc2)CCN(C(C)Cc2ccc(O)c(OC)c2)CC1 (stereo not given),2,7,16,13,47*,17,0,-8
CCc1ccc(OCC(=O)NNC(=O)CSc2nnc(-c3ccc(C)cc3)n2C)cc1,-3,4,12,1,41,·,·,·
O=C(COc1ccc2ccccc2c1)N1CCN(C(=O)c2ccc([N+](=O)[O-])cc2)CC1,-1,-14,-11,-13,94*,76*,-2,-2
CC(C)(c1ccc(O)cc1)c1ccc(O)c(C(=O)O)c1,·,2,·,·,-4,·,·,·
CCOC(=O)C1CCN(C(=O)COc2cc(C)c(Br)cc2C)CC1,-1,-6,12,-3,71*,37,0,-5
COc1ccc2cc(C(=O)N3CCN(c4ccccc4F)CC3)[nH]c2c1,0,-5,3,-1,65*,58*,2,7
Cc1ccc(S(=O)(=O)c2c(N)n(/N=C/c3ccco3)c3nc4ccccc4nc23)cc1,4,-7,19,3,41*,55*,2,2
CCCCCCCCN1C(=O)[C@H](CC(=O)NCc2ccc(C)o2)C[C@@]2(C(=O)OCC)CCC=C12,·,·,·,·,6,·,·,·
CCCCCCSc1ccc(-c2nc3ccc(C)cn3c2NC2CCCCC2)cc1,0,6,12,-36,45*,22,2,8
Cc1ccc(Nc2nnc(SCC3CCCCO3)s2)cc1 (stereo not given),2,0,5,20,59*,37,-2,-7
O=C(CC[C@H]1O[C@@H](n2ccc(=O)[nH]c2=O)[C@H](O)[C@@H]1O)N[C@@H](Cc1ccccc1)C(=O)NCC1CCCO1 (stereo not given in full),·,-3,·,·,-2,·,·,·
Cc1cc(C)c2cc(C#N)c(NCCCNC(=O)c3cccnc3)nc2c1,·,-11,·,·,2,·,·,·
